Laboratory results published in article PMC5677568 (Structure (London, England : 1993), 2017).

Assays:
Assay in all cases: Isothermal titration calorimetry
Format in all cases: binding
Details in all cases: read-out: Values shown are Kd
RBC36 = target: RBC36
In short: (§1)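 N-terminally His6-tagged VLR ectodomains were expressed in Hi5 insect cells or by transient transfection of 293S cells, then purified by Ni-NTA and Superdex75 size exclusion. Protein was dialysed overnight into the ITC buffer, and lyophilised glycans were dissolved in the dialysate. Cell concentration was set by A280 with calculated extinction coefficients. Titration used 16 injections of 2.45 μL (1 s each, 180 s apart) at 5 μCal reference power. The single-site fit gave Kd and ΔH.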

UEA-1 = target: UEA-1
In short: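 Commercial UEA-1 lectin was dialysed overnight into the ITC buffer, and lyophilised glycans were dissolved in the dialysate. Cell concentration was set by A280 with a calculated extinction coefficient. Titration used 16 injections of 2.45 μL (1 s duration, 180 s spacing) at 5 μCal reference power. Integrated peaks were fitted to a single-site model to give Kd and ΔH.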

O13 = target: O13
In short: as §1

Tn4-22 = target: Tn4-22
In short: as §1

C[C@@H]1O[C@@H](O[C@H]2[C@H](O[C@H]3[C@H](O)[C@@H](O)C(O)O[C@@H]3CO)O[C@H](CO)[C@H](O)[C@@H]2O)[C@@H](O)[C@H](O)[C@@H]1O (stereo partly drawn) [2′-fucosyllactose, 2′-fucosyllactose, Fucα1-2Galβ1-4Glc]
Kd (RBC36): 57.1 µM | Kd (UEA-1): 12.5 µM

CC(=O)N[C@H]1C(O)O[C@H](CO)[C@@H](O[C@@H]2O[C@H](CO)[C@H](O)[C@H](O)[C@H]2O[C@@H]2O[C@@H](C)[C@@H](O)[C@@H](O)[C@@H]2O)[C@@H]1O (stereo partly drawn) [H-trisaccharide, blood group H-trisaccharide type II, Fucα1-2Galβ1-4GlcNAc]
Kd (RBC36): 8.3 µM | Kd (O13): 2.6 µM | Kd (UEA-1): 8.1 µM | Kd (Tn4-22): 6.9 µM

CC(=O)N[C@H]1[C@H](O[C@H]2[C@@H](O)[C@@H](CO)O[C@@H](O[C@H]3[C@H](O)[C@@H](O)C(O)O[C@@H]3CO)[C@@H]2O)O[C@H](CO)[C@@H](O[C@@H]2O[C@H](CO)[C@H](O)[C@H](O)[C@H]2O)[C@@H]1O (stereo partly drawn) [LNnT, lacto-N-neotetraose, Galβ1-4GlcNAcβ1-3Galβ1-4Glc]
Kd (O13): 160 µM | Kd (Tn4-22): 16.2 µM

CC(=O)N[C@H]1C(O)O[C@H](CO)[C@@H](O[C@@H]2O[C@H](CO)[C@H](O)[C@H](O)[C@H]2O[C@@H]2O[C@@H](C)[C@@H](O)[C@@H](O)[C@@H]2O)[C@@H]1O[C@@H]1O[C@@H](C)[C@@H](O)[C@@H](O)[C@@H]1O (stereo partly drawn) [Lewis-Y, Lewis-Y antigen tetrasaccharide, Fucα1-2Galβ1-4(Fucα1-3)GlcNAc]
Kd (UEA-1): 19.8 µM
